# From ChEMBL document CHEMBL4359881, “Novel antiacanthamoebic compounds belonging to quinazolinones” (Eur J Med Chem, 2019)
# Calls of active or inactive are those of the source. The rule behind the calls is not given here.
# Assays:
# [1] = tested on: Acanthamoeba castellanii; experiment: (§1) Antiamoebic activity against Acanthamoeba castellanii T4 genotype ATCC 50492 infected in human HaCaT cells assessed as reduction in amoeba-induced host cell cytopathogenicity at 100 ug/ml preincubated with amoeba for 2 hrs followed by incubation of suspension with host cell for 24 hrs by LDH release assay; format: functional, organism-based
# Method in brief: (§2)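 Amoebae were pretreated with compound for 2 h at 30 °C, pelleted at 3000g for 5 min, and resuspended in fresh RPMI-1640 to remove compound. They were then added to HaCaT monolayers for 24 h at 37 °C in 5% CO2. Supernatant LDH was read at 492 nm. % cytotoxicity was calculated against untreated and 0.1% Triton X-100 lysed cells. Duplicates; mean ± SE.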
# [2] = tested on: Acanthamoeba castellanii; experiment: Antiamoebic activity against Acanthamoeba castellanii T4 genotype ATCC 50492 trophozites assessed as reduction in viable cells at 50 ug/ml incubated for 24 hrs by trypan blue staining based hemocytometric method relative to control; format: functional; conditions: T4 genotype ATCC 50492, 24 h
# Method in brief: (§3)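 Trophozoites from PYG cultures at 30 °C were detached on ice and resuspended in PBS. They were exposed at 5×10^5 per well in RPMI-1640 at 30 °C for 24 h, stained with 0.1% Trypan blue for 5 min, and unstained cells were counted by hemocytometer. Untreated cells were the negative control and chlorhexidine the positive control. Significance was tested against methanol solvent. Duplicates; mean ± SE.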
# [3] = tested on: Acanthamoeba castellanii; experiment: Inhibition of Acanthamoeba castellanii T4 genotype ATCC 50492 excystation at 100 ug/ml incubated with pre-formed cysts for 72 hrs by hemocytometric method; format: functional, organism-based
# Method in brief: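 Cysts were formed by plating 1×10^6 trophozoites on 1.5% non-nutrient agar at 30 °C for up to 2 weeks, then scraped into PBS. 1×10^5 cysts were incubated with compound in PYG at 30 °C for 72 h, and emerging trophozoites were counted by hemocytometer. Duplicates; mean ± SE; two-tailed two-sample t-test.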
# [4] = tested on: Acanthamoeba castellanii; experiment: Antiamoebic activity against Acanthamoeba castellanii T4 genotype ATCC 50492 trophozites assessed as reduction in viable cells at 100 ug/ml incubated for 24 hrs by trypan blue staining based hemocytometric method relative to control; format: functional; conditions: T4 genotype ATCC 50492, 24 h; method in brief: as §3
# [5] = tested on: HaCaT; experiment: Cytotoxicity against human HaCaT cells at 100 ug/ml incubated for 24 hrs by LDH release assay; format: cell-based
# Method in brief: (§4)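 HaCaT keratinocytes were grown in RPMI-1640 with 10% FBS and Nu-serum and seeded to a monolayer over 24 h. Compound was applied for 24 h at 37 °C in 5% CO2, and LDH in the supernatant was measured. Medium alone gave the baseline and 0.1% Triton X-100 gave total lysis. Duplicates; mean ± SE.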
# [6] = tested on: Acanthamoeba castellanii; experiment: as §1, with “assay relative to control” for “assay”; format: functional; conditions: T4 genotype ATCC 50492, HaCaT; method in brief: as §2
# [7] = tested on: Acanthamoeba castellanii; experiment: Antiamoebic activity against Acanthamoeba castellanii T4 genotype ATCC 50492 assessed as increase in pore formation at 100 ug/ml incubated for 2 hrs by FE-SEM analysis; format: functional, organism-based
# Method in brief: (§5)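 Trophozoites were treated with compound, then fixed on glass coverslips in 2.5% glutaraldehyde in PBS at 4 °C for 2 h. Samples were dehydrated through 50–100% ethanol, air-dried and sputter-coated with platinum. Surface morphology was imaged by FESEM at several scales, with untreated amoebae for comparison.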
# [8] = tested on: Acanthamoeba castellanii; experiment: Antiamoebic activity against Acanthamoeba castellanii T4 genotype ATCC 50492 assessed as increase in surface disintegration at 100 ug/ml incubated for 2 hrs by FE-SEM analysis; format: functional, organism-based; method in brief: as §5
# [9] = tested on: Acanthamoeba castellanii; experiment: Antiamoebic activity against Acanthamoeba castellanii T4 genotype ATCC 50492 trophozites assessed as reduction in viable cells at 100 ug/ml incubated for 24 hrs by trypan blue staining based hemocytometric method; format: functional, organism-based; method in brief: as §3
# [10] = tested on: HaCaT; experiment: Cytotoxicity against human HaCaT cells at 100 ug/ml incubated for 24 hrs by LDH release assay relative to control; format: cell-based; method in brief: as §4
# [11] = tested on: Acanthamoeba castellanii; experiment: Inhibition of Acanthamoeba castellanii T4 genotype ATCC 50492 trophozites encystation at 100 ug/ml incubated for 72 hrs by hemocytometric method; format: functional, organism-based
# Method in brief: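 5×10^5 trophozoites in PBS were pretreated with compound for 15 min at room temperature. They were then transferred into encystation medium (50 mM MgCl2, 10% glucose) at 30 °C for 72 h. Trophozoites were lysed with 0.25% SDS for 10 min, and SDS-resistant cysts were counted by hemocytometer. Duplicates; mean ± SE; two-tailed t-test.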
SMILES,inhibition [1],inhibition at 50 µg/mL [2] [%],inhibition [3],inhibition at 100 µg/mL [4] [%],Activity [5],inhibition at 100 µg/mL [6] [%],Activity [7],Activity [8],inhibition [9],Activity [10] [%],inhibition [11]
COc1ccc(OC)c(-n2cnc3c(C)cccc3c2=O)c1,Active,> 50,Active,> 50,Non-Toxic,–,–,–,–,–,–
Cc1cccc2c(=O)n(-c3ccc(I)cc3)cnc12,–,> 60,Active,> 50,Non-Toxic,100,–,–,–,–,–
Cc1cccc2c(=O)n(-c3ccc(F)cc3)cnc12,–,> 60,Active,> 80,Non-Toxic,100,Active,Active,–,–,–
Cc1cc(C)cc(-n2cnc3c(C)cccc3c2=O)c1,Active,–,Active,–,Non-Toxic,–,–,–,inactive,–,–
Cc1cccc2c(=O)n(-c3ccc(Cl)cc3)cnc12,Active,> 50,Active,> 50,Non-Toxic,–,–,–,–,–,–
N=C(NCCCCCCNC(=N)NC(=N)Nc1ccc(Cl)cc1)NC(=N)Nc1ccc(Cl)cc1,–,–,Active,–,–,–,–,–,–,–,–
COc1ccc(-n2cnc3c(C)cccc3c2=O)cc1,Active,> 50,Active,> 50,Non-Toxic,–,–,–,–,–,–
Cc1cccc2c(=O)n(-c3cccc(Cl)c3)cnc12,Active,> 50,Active,> 50,Non-Toxic,–,–,–,–,–,–
Cc1cccc2c(=O)n(-c3ccc(Br)cc3)cnc12,Active,> 50,Active,> 50,Non-Toxic,–,–,–,–,–,–
Cc1cccc2c(=O)n(-c3cccc(Br)c3)cnc12,Active,> 50,Active,> 50,–,–,–,–,–,11,–
Cc1cccc2c(=O)n(-c3ccccc3I)cnc12,–,> 60,Active,> 80,–,100,–,–,–,8,Active
Cc1ccc(-n2cnc3c(C)cccc3c2=O)cc1,Active,> 50,Active,> 50,Non-Toxic,–,Active,Active,–,–,–
CSc1cccc(-n2cnc3c(C)cccc3c2=O)c1,Active,> 50,Active,> 50,Non-Toxic,–,–,–,–,–,–
Cc1ccccc1-n1cnc2c(C)cccc2c1=O,–,> 50,Active,> 50,Non-Toxic,100,–,–,–,–,Active
Cc1cccc2c(=O)n(-c3cccc(F)c3)cnc12,Active,> 50,Active,> 80,Non-Toxic,–,–,–,–,–,–
Cc1cccc2c(=O)n(-c3ccc(F)cc3F)cnc12,Active,> 50,Active,> 50,Non-Toxic,–,–,–,–,–,Active
